Results from different studies.

SMILES	tested on	test	test system	setting	endpoint	result
CC(C)(C)NC(=O)N[C@H](C(=O)N1C[C@H]2[C@@H]([C@H]1C(=O)NC(CC1CCC1)C(=O)C(N)=O)C2(C)C)C(C)(C)C (some centres unmarked)	A549	cell growth or viability, neutral red		48 h	CC50	> 100 µM
CC(C)C[C@H](NC(=O)[C@H](CC1CCCCC1)NC(=O)/C=C/c1ccccc1)C(=O)N[C@H](C=O)C[C@@H]1CCCNC1=O	A549	cell growth or viability, MTT		24 h	CC50	> 100 µM
COC(=O)C(NC(=O)c1cn(CCCCCF)c2ccccc12)C(C)(C)C (centres unmarked)			male Sprague-Dawley rat, plasma	subcutaneous, 200 µg/kg	Tmax	2.83 h
Cc1ncc2n1-c1ccc(Cl)cc1C(c1ccccc1F)=NC2		metabolic stability	beagle dog, hepatocytes	1 µM, 4 h	compound remaining	3%
CC(C)C[C@H](NC(=O)[C@@H](NC(=O)c1ccoc1)C(C)C)C(=O)N[C@H](C=O)C[C@@H]1CCCNC1=O	A549	cell growth or viability, MTT		24 h	CC50	> 100 µM
Cl.Cl.O=C(CCN1CCCCC1)c1ccc(-c2ccc(C(=O)CCN3CCCCC3)cc2)cc1			Sprague-Dawley rat, plasma	oral, 50 mg/kg	Tmax	0.65 h
CCC[C@@](N)(CO)CCc1ccc(OCCCCCC(C)C)cc1			dog, plasma	intravenous, 1 mg/kg	Cmax	906 nM
COC(=O)C1CCN(C(=O)c2ccc(NCc3cnc4nc(N)nc(N)c4n3)cc2)CC1	Cytochrome P450 2C19 (CYP2C19, Homo sapiens, UniProt P33261)	enzyme activity, inhibitor, luciferase		10 µM	inhibition	-23.4%
C[C@H](NC(=O)/C=C/c1ccccc1)C(=O)N[C@H](C=O)C[C@@H]1CCCNC1=O	A549	cell growth or viability, MTT		24 h	CC50	> 100 µM
O=C[C@H](C[C@@H]1CCNC1=O)NC(=O)[C@H](CC1CCCCC1)NC(=O)c1cc2ccccc2[nH]1			dog, plasma	intravenous, 8 mg/kg	Cmax	21800 µg/mL
O=S(=O)([O-])c1cccc(P(c2ccccc2)c2ccccc2)c1.[Na+]	NIH3T3	cell growth or viability, resazurin		18 h	CC50	189 µg/mL
